{
  "source": "ChEMBL document CHEMBL2146427",
  "about": "“Protective effects of hyperoside against carbon tetrachloride-induced liver damage in mice” (2011)",
  "key": {"Mus musculus [1]": {"system": "Mus musculus", "test": "Hepatoprotective activity against CCL4-induced liver damage in ICR mouse assessed as reduction in Kupffer cell hyperplasia at 100 mg/kg, ip dosed 30 mins before and 2 hrs post CCL4 challenge and measured 24 hrs post CCL4 challenge by hematoxylin-eosin staining based method", "assay_type": "functional, organism-based", "parameters": "dose 100 mg/kg", "method_in_brief": "(§1)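 Left liver lobe fixed in 10% neutral-buffered formalin, paraffin-embedded, cut at 5 μm and stained with H&E. Scored blind for portal inflammation, hepatocellular necrosis and inflammatory infiltration across 100 random nonconsecutive fields. Male ICR mice; CCl4 20 μL/kg ip in olive oil; tissue taken at 24 h.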"}, "Mus musculus [2]": {"system": "Mus musculus", "test": "Hepatoprotective activity against CCL4-induced liver damage in ICR mouse assessed as reduction in CCL-induced iNOS protein expression at 100 mg/kg, ip dosed 30 mins before and 2 hrs post CCL4 challenge and measured 24 hrs post CCL4 challenge by Western blot", "assay_type": "functional, organism-based", "parameters": "dose 100 mg/kg"}, "Mus musculus [3]": {"system": "Mus musculus", "test": "Hepatoprotective activity against CCL4-induced liver damage in ICR mouse assessed as augmentation of CCL-induced HO-1 protein expression at 100 mg/kg, ip dosed 30 mins before and 2 hrs post CCL4 challenge and measured 24 hrs post CCL4 challenge by Western blot", "assay_type": "functional, organism-based", "parameters": "dose 100 mg/kg"}, "Mus musculus [4]": {"system": "Mus musculus", "test": "Hepatoprotective activity against CCL4-induced liver damage in ICR mouse assessed as serum AST level at 100 mg/kg, ip dosed 30 mins before and 2 hrs post CCL4 challenge and measured 24 hrs post CCL4 challenge (reference value: 7518 +/- 426 U/L)", "assay_type": "functional", "details": "route intraperitoneal"}, "Mus musculus [5]": {"system": "Mus musculus", "test": "Hepatoprotective activity against CCL4-induced liver damage in ICR mouse assessed as reduction in CCL-induced COX2 mRNA expression at 100 mg/kg, ip dosed 30 mins before and 2 hrs post CCL4 challenge and measured 24 hrs post CCL4 challenge by RT-PCR", "assay_type": "functional, organism-based", "parameters": "dose 100 mg/kg", "method_in_brief": "(§2)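 Liver total RNA (Chomczynski–Sacchi), oligo(dT) primed reverse transcription, then PCR with 10 μM primers. Cycling was 94/56/72 °C, 30 s each, for 35 cycles (COX-2) or 30 cycles (HO-1), and 94/60/72 °C for 35 cycles (iNOS), with β-actin at 25 cycles. Products were run on 1.5% agarose and stained with ethidium bromide. Male ICR mice, 10 per group, fasted 16 h.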"}, "Mus musculus [6]": {"system": "Mus musculus", "test": "Hepatoprotective activity against CCL4-induced liver damage in ICR mouse assessed as serum ALT level at 100 mg/kg, ip dosed 30 mins before and 2 hrs post CCL4 challenge and measured 24 hrs post CCL4 challenge (reference value: 10229 +/- 918 U/L)", "assay_type": "functional", "details": "route intraperitoneal"}, "Mus musculus [7]": {"system": "Mus musculus", "test": "Hepatoprotective activity against CCL4-induced liver damage in ICR mouse assessed as […] level per gram of liver at 200 mg/kg, ip dosed 30 mins before and 2 hrs post CCL4 challenge and measured 24 hrs post CCL4 challenge (reference value: 4.8 +/- 0.3 umol/g liver)", "assay_type": "functional", "details": "route intraperitoneal"}, "Mus musculus [8]": {"system": "Mus musculus", "test": "Hepatoprotective activity against CCL4-induced liver damage in ICR mouse assessed as liver MDA level per mg protein at 50 mg/kg, ip dosed 30 mins before and 2 hrs post CCL4 challenge and measured 24 hrs post CCL4 challenge by TBARS detection based spectrophotometry (reference value: 3.2 +/- 0.5 nmol/mg protein)", "details": "route intraperitoneal"}, "Mus musculus [9]": {"system": "Mus musculus", "test": "(§3) Hepatoprotective activity against CCL4-induced liver damage in ICR mouse assessed as […] level per mg protein at 100 mg/kg, ip dosed 30 mins before and 2 hrs post CCL4 challenge and measured 24 hrs post CCL4 challenge by TBARS detection based spectrophotometry (reference value: 3.2 +/- 0.5 nmol/mg protein)", "assay_type": "functional", "details": "route intraperitoneal"}, "Mus musculus [10]": {"system": "Mus musculus", "test": "Hepatoprotective activity against CCL4-induced liver damage in ICR mouse assessed as increase in CCL-induced nuclear Nrf2 protein level at 100 mg/kg, ip dosed 30 mins before and 2 hrs post CCL4 challenge and measured 24 hrs post CCL4 challenge by Western blot", "assay_type": "functional, organism-based", "parameters": "dose 100 mg/kg", "method_in_brief": "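Nuclear proteins were extracted from fresh liver with NE-PER, and 15 μg per lane was immunoblotted: nitrocellulose, 1 h milk block, primary antibody overnight at 4 °C, ECL, densitometry. Male ICR mice (25–30 g), 10 per group, fasted 16 h; CCl4 20 μL/kg ip in olive oil; sampled 24 h later.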"}, "Mus musculus [11]": {"system": "Mus musculus", "test": "Hepatoprotective activity against CCL4-induced liver damage in ICR mouse assessed as reduction in CCL-induced TNFalpha production at 100 mg/kg, ip dosed 30 mins before and 2 hrs post CCL4 challenge and measured 24 hrs post CCL4 challenge by ELISA", "assay_type": "functional, organism-based", "parameters": "dose 100 mg/kg", "method_in_brief": "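Serum TNF-α measured by commercial ELISA on abdominal aortic blood drawn 24 h after ip CCl4 (20 μL/kg in olive oil). Male ICR mice, 10 per group, fasted 16 h; saline vehicle ip; mean ± SEM.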"}, "Mus musculus [12]": {"system": "Mus musculus", "test": "Hepatoprotective activity against CCL4-induced liver damage in ICR mouse assessed as reduction in CCL-induced COX2 protein expression at 100 mg/kg, ip dosed 30 mins before and 2 hrs post CCL4 challenge and measured 24 hrs post CCL4 challenge by Western blot", "assay_type": "functional, organism-based", "parameters": "dose 100 mg/kg"}, "Mus musculus [13]": {"system": "Mus musculus", "test": "Hepatoprotective activity against CCL4-induced liver damage in ICR mouse assessed as reduction in centrizonal necrosis at 100 mg/kg, ip dosed 30 mins before and 2 hrs post CCL4 challenge and measured 24 hrs post CCL4 challenge by hematoxylin-eosin staining based method", "assay_type": "functional, organism-based", "parameters": "dose 100 mg/kg", "method_in_brief": "as §1"}, "Mus musculus [14]": {"system": "Mus musculus", "test": "Hepatoprotective activity against CCL4-induced liver damage in ICR mouse assessed as serum AST level at 200 mg/kg, ip dosed 30 mins before and 2 hrs post CCL4 challenge and measured 24 hrs post CCL4 challenge (reference value: 7518 +/- 426 U/L)", "assay_type": "functional", "details": "route intraperitoneal"}, "Mus musculus [15]": {"system": "Mus musculus", "test": "Hepatoprotective activity against CCL4-induced liver damage in ICR mouse assessed as serum ALT level at 50 mg/kg, ip dosed 30 mins before and 2 hrs post CCL4 challenge and measured 24 hrs post CCL4 challenge (reference value: 10229 +/- 918 U/L)", "assay_type": "functional", "details": "route intraperitoneal"}, "Mus musculus [16]": {"system": "Mus musculus", "test": "Hepatoprotective activity against CCL4-induced liver damage in ICR mouse assessed as serum ALT level at 200 mg/kg, ip dosed 30 mins before and 2 hrs post CCL4 challenge and measured 24 hrs post CCL4 challenge (reference value: 10229 +/- 918 U/L)", "assay_type": "functional", "details": "route intraperitoneal"}, "Mus musculus [17]": {"system": "Mus musculus", "test": "Hepatoprotective activity against CCL4-induced liver damage in ICR mouse assessed as reduction in CCL-induced iNOS mRNA expression at 100 mg/kg, ip dosed 30 mins before and 2 hrs post CCL4 challenge and measured 24 hrs post CCL4 challenge by RT-PCR", "assay_type": "functional, organism-based", "parameters": "dose 100 mg/kg", "method_in_brief": "as §2"}, "Mus musculus [18]": {"system": "Mus musculus", "test": "Hepatoprotective activity against CCL4-induced liver damage in ICR mouse assessed as […] level per gram of liver at 100 mg/kg, ip dosed 30 mins before and 2 hrs post CCL4 challenge and measured 24 hrs post CCL4 challenge (reference value: 4.8 +/- 0.3 umol/g liver)", "assay_type": "functional", "details": "route intraperitoneal"}, "Mus musculus [19]": {"system": "Mus musculus", "test": "Hepatoprotective activity against CCL4-induced liver damage in ICR mouse assessed as […] level per gram of liver at 50 mg/kg, ip dosed 30 mins before and 2 hrs post CCL4 challenge and measured 24 hrs post CCL4 challenge (reference value: 4.8 +/- 0.3 umol/g liver)", "assay_type": "functional", "details": "route intraperitoneal"}, "Mus musculus [20]": {"system": "Mus musculus", "test": "Hepatoprotective activity against CCL4-induced liver damage in ICR mouse assessed as serum AST level at 50 mg/kg, ip dosed 30 mins before and 2 hrs post CCL4 challenge and measured 24 hrs post CCL4 challenge (reference value: 7518 +/- 426 U/L)", "assay_type": "functional", "details": "route intraperitoneal"}, "Mus musculus [21]": {"system": "Mus musculus", "test": "as §3, with “200” for “100”", "assay_type": "functional", "details": "route intraperitoneal"}, "Mus musculus [22]": {"system": "Mus musculus", "test": "Hepatoprotective activity against CCL4-induced liver damage in ICR mouse assessed as reduction in portal inflammation at 100 mg/kg, ip dosed 30 mins before and 2 hrs post CCL4 challenge and measured 24 hrs post CCL4 challenge by hematoxylin-eosin staining based method", "assay_type": "functional, organism-based", "parameters": "dose 100 mg/kg", "method_in_brief": "as §1"}, "Mus musculus [23]": {"system": "Mus musculus", "test": "Hepatoprotective activity against CCL4-induced liver damage in ICR mouse assessed as augmentation of CCL-induced HO-1 mRNA expression at 100 mg/kg, ip dosed 30 mins before and 2 hrs post CCL4 challenge and measured 24 hrs post CCL4 challenge by RT-PCR", "assay_type": "functional, organism-based", "parameters": "dose 100 mg/kg", "method_in_brief": "as §2"}},
  "note": "Active and inactive are the calls of the source. No cut-off for these calls is given here.",
  "data": [
    {"smiles": "O=c1c(O[C@@H]2O[C@H](CO)[C@H](O)[C@H](O)[C@H]2O)c(-c2ccc(O)c(O)c2)oc2cc(O)cc(O)c12", "note": "[HYPEROSIDE]", "values": [
      {"measurement": "Activity", "setting": "Mus musculus [1]", "result": "Active"},
      {"measurement": "Activity", "setting": "Mus musculus [2]", "result": "Active"},
      {"measurement": "Activity", "setting": "Mus musculus [3]", "result": "Active"},
      {"measurement": "Activity", "setting": "Mus musculus [4]", "result": 5488, "unit": "U/L"},
      {"measurement": "Activity", "setting": "Mus musculus [5]", "result": "Active"},
      {"measurement": "Activity", "setting": "Mus musculus [6]", "result": 7134, "unit": "U/L"},
      {"measurement": "Activity", "setting": "Mus musculus [7]", "result": 6, "unit": "µmol"},
      {"measurement": "Activity", "setting": "Mus musculus [8]", "result": 2.4, "unit": "nmol"},
      {"measurement": "Activity", "setting": "Mus musculus [9]", "result": 1.5, "unit": "nmol"},
      {"measurement": "Activity", "setting": "Mus musculus [10]", "result": "Active"},
      {"measurement": "Activity", "setting": "Mus musculus [11]", "result": "Active"},
      {"measurement": "Activity", "setting": "Mus musculus [12]", "result": "Active"},
      {"measurement": "Activity", "setting": "Mus musculus [13]", "result": "Active"},
      {"measurement": "Activity", "setting": "Mus musculus [14]", "result": 5382, "unit": "U/L"},
      {"measurement": "Activity", "setting": "Mus musculus [15]", "result": 10740, "unit": "U/L"},
      {"measurement": "Activity", "setting": "Mus musculus [16]", "result": 7055, "unit": "U/L"},
      {"measurement": "Activity", "setting": "Mus musculus [17]", "result": "Active"},
      {"measurement": "Activity", "setting": "Mus musculus [18]", "result": 5.2, "unit": "µmol"},
      {"measurement": "Activity", "setting": "Mus musculus [19]", "result": 6.1, "unit": "µmol"},
      {"measurement": "Activity", "setting": "Mus musculus [20]", "result": 6820, "unit": "U/L"},
      {"measurement": "Activity", "setting": "Mus musculus [21]", "result": 1.4, "unit": "nmol"},
      {"measurement": "Activity", "setting": "Mus musculus [22]", "result": "Active"},
      {"measurement": "Activity", "setting": "Mus musculus [23]", "result": "Active"}
    ]}
  ]
}
